# Measurements taken from the RNAGym collection of RNA variant scans (doi:10.1126/science.aae0568).
# This sample holds only a part of the variants without activity.
# B1: tRNA (parent)
# chain: GUUCCGUUGGCGUAAUGGUAACGCGUCUCCCUCCUAAGGAGAAGACUGCGGGUUCGAGUCCCGUACGGAACG
# Variants of: B1
# Experiment: yeast fitness relative to wild type (ratio to wild type); higher = fitter; tRNA-Arg(CCU), competitive growth, 37 C, YPD
# In short: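 Genotype frequency changes were the basis for Darwinian fitness relative to wild type. The frequencies came from 100-nucleotide paired-end sequencing of gene amplicons from the start population and each end population of pooled yeast strains with tRNA-Arg(CCU) gene variants at the native locus. Competition ran in YPD at 37°C for 24 hours in six replicates, genotypes needed ≥ 100 starting reads, and estimates < 0.5 were set to 0.5.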
row,Variant,yeast fitness
1,C4U G10A C24U C46G G58A,≤ 0.5
2,C4U G10A C24U C61A,0.623
3,C4U G10A C24U C62U,0.723
4,C4U G10A C24U G67A,0.751
5,C4U G10A C30U C49G G68A,0.585
6,C4U G10A C34G A40G U64C,≤ 0.5
7,C4U G10A C49A U53A G67A,≤ 0.5
8,C4U G10A C60G C66G A69U,≤ 0.5
9,C4U G10A C66U,0.663
10,C4U G10A G12A,0.653
11,C4U G10A G12A A42U,≤ 0.5
12,C4U G10A G23C,≤ 0.5
13,C4U G10A G23C C49A G68C,≤ 0.5
14,C4U G10A G39C,0.627
15,C4U G10A G51C U59G,≤ 0.5
16,C4U G10A U13C C24U,0.741
17,C4U G10A U19C C24U,0.721
18,C4U G10C A15G A20U A21G C33U U47C A57C,≤ 0.5
19,C4U G10C C24G C49U,≤ 0.5
20,C4U G10C C31G,≤ 0.5
21,C4U G10C C31G G50C C66U,≤ 0.5
22,C4U G10C C60G G67A,≤ 0.5
23,C4U G10C G17C C27G G38C U54G,≤ 0.5
24,C4U G10C G23A G52A G58A,≤ 0.5

row,Variant,yeast fitness
1,C4U G10C G23A U26C A43G U53A,≤ 0.5
2,C4U G10C G48C G56C,≤ 0.5
3,C4U G10C U35C G41A,≤ 0.5
4,C4U G10C U35C G41A C49U,≤ 0.5
5,C4U G10C U35C G41A C62G A70U,≤ 0.5
6,C4U G10U C24U,0.625
7,C4U G12A A20G C22U C34U A37G,≤ 0.5
8,C4U G12A A20G C22U C55U,0.606
9,C4U G12A A20G C22U C55U A65U,0.53
10,C4U G12A A20G C22U C62U A65C,≤ 0.5
11,C4U G12A C24A C61U,0.609
12,C4U G12A C24A G67C,≤ 0.5
13,C4U G12A C27G C34A C49A C60G C61U,0.522
14,C4U G12A C27G C34A C49A C66U,≤ 0.5
15,C4U G12A C27G C34A C49G,≤ 0.5
16,C4U G12A C62G,0.53
17,C4U G12A G48C,0.648
18,C4U G12C,0.884
19,C4U G12C A20G U47A C49U A57U C61A,0.572
20,C4U G12C A45C C49U,≤ 0.5
21,C4U G12C C27U,0.535
22,C4U G12C C46U G50A,0.608
23,C4U G12C G51A A65C,≤ 0.5
24,C4U G12C U28G U32C C62G,≤ 0.5

row,Variant,yeast fitness
1,C4U G12C U64C,0.696
2,C4U G12C U64C A70U,≤ 0.5
3,C4U G17A A37U U59C,≤ 0.5
4,C4U G17A C22U,≤ 0.5
5,C4U G17A C34A A57U,≤ 0.5
6,C4U G17A G18A C34U G56C,≤ 0.5
7,C4U G17A U19G A21G A43G G63A,≤ 0.5
8,C4U G17C,0.709
9,C4U G17C C22U A37C,≤ 0.5
10,C4U G17C G44A C61U,0.556
11,C4U G17C U47C C49A,≤ 0.5
12,C4U G18A A20G G23C C24G C46G,≤ 0.5
13,C4U G18A A21C A65C,≤ 0.5
14,C4U G18A A69U,0.743
15,C4U G18A C22U A40C G68C,0.591
16,C4U G18A G23C C24G,0.518
17,C4U G18A G23C C24G C46G,≤ 0.5
18,C4U G18A G23C C24G C46G A57G,≤ 0.5
19,C4U G18A G23C C24G C46G C66G,≤ 0.5
20,C4U G18A G39C G58C G67A,≤ 0.5
21,C4U G18C,0.651
22,C4U G18C A21G A57C,≤ 0.5
23,C4U G18C A45C,≤ 0.5
24,C4U G18C A45U C49U,≤ 0.5

row,Variant,yeast fitness
1,C4U G18C A45U G52A A65U,≤ 0.5
2,C4U G18C A57U C62U U64A G68C,≤ 0.5
3,C4U G18C C24U C61G,≤ 0.5
4,C4U G18C C27U C33G A43C A70U,0.659
5,C4U G18C C46U C60G,≤ 0.5
6,C4U G18C C49U C61A,≤ 0.5
7,C4U G18C G38A A40C,0.545
8,C4U G18C G38A A40C A65G,≤ 0.5
9,C4U G18C G51A C66A,≤ 0.5
10,C4U G18C G68C,0.535
11,C4U G23A,0.783
12,C4U G23A C33G C49A U54G A65G,≤ 0.5
13,C4U G23A U26A A45C,≤ 0.5
14,C4U G23A U26C,≤ 0.5
15,C4U G23C A36C A70U,≤ 0.5
16,C4U G23C C29G C31G,≤ 0.5
17,C4U G23C C49A G68C,≤ 0.5
18,C4U G23C G39C G44A,≤ 0.5
19,C4U G23C G39C G44A G67A,≤ 0.5
20,C4U G23C U26G A36C A37U A42C A45U C60U C66U A70G,0.634
21,C4U G25A,0.895
22,C4U G25A A36G,0.641
23,C4U G25A A69C,0.761
24,C4U G25A A70U,0.77

row,Variant,yeast fitness
1,C4U G25A G41A G56C A65C,≤ 0.5
2,C4U G25A G48C,0.62
3,C4U G25A G48C A57U,≤ 0.5
4,C4U G25A G48C C62A,0.551
5,C4U G25A G50C U54C,≤ 0.5
6,C4U G25A G56A,0.645
7,C4U G25C C30G C55A,0.561
8,C4U G25C G67A,0.719
9,C4U G38A G58C C66U,≤ 0.5
10,C4U G38C G41A C61G,0.707
11,C4U G39A,0.982
12,C4U G39A G67A,0.61
13,C4U G39C,0.829
14,C4U G39C C49U,0.62
15,C4U G39C C60U,≤ 0.5
16,C4U G39C G48C,0.537
17,C4U G39C G48C C62G,0.549
18,C4U G39C U54C,≤ 0.5
19,C4U G41A A42C,≤ 0.5
20,C4U G41C A65G,0.65
21,C4U G41C C55G,0.539
22,C4U G41C C60G,≤ 0.5
23,C4U G41C C66A,≤ 0.5
24,C4U G41C G51C G58C,≤ 0.5

row,Variant,yeast fitness
1,C4U G44A,1.05
2,C4U G44A C46U A69C,0.829
3,C4U G44C,1.01
4,C4U G44C A70C,0.782
5,C4U G44C C46A G56C,≤ 0.5
6,C4U G44C C55G A69U,≤ 0.5
7,C4U G48A,0.857
8,C4U G48A C60G,≤ 0.5
9,C4U G48A G52C U54C,≤ 0.5
10,C4U G48C,0.951
11,C4U G48C C55G A69U,≤ 0.5
12,C4U G51A,0.942
13,C4U G51C,0.637
14,C4U G51C G58A U59G,≤ 0.5
15,C4U G51C U59G,0.557
16,C4U G52A,0.727
17,C4U G52A A70C,0.646
18,C4U G52A C55U U64C,≤ 0.5
19,C4U G52A C60A,0.823
20,C4U G52A U59A,0.592
21,C4U G52C G67C,≤ 0.5
22,C4U G52C U59C,≤ 0.5
23,C4U G56A C60U,≤ 0.5
24,C4U G56A G67A,0.649

row,Variant,yeast fitness
1,C4U G56A U59C A65C A70G,≤ 0.5
2,C4U G56C,0.655
3,C4U G56C A65U,≤ 0.5
4,C4U G58A,0.838
5,C4U G58C,1.02
6,C4U G58C U64A,0.848
7,C4U G63A C66U,0.792
8,C4U G63U,0.778
9,C4U G67A,0.904
10,C4U G67A A69U,0.684
11,C4U U7A A20G C24A G51A,≤ 0.5
12,C4U U7A A36U A45U A57G A70G,≤ 0.5
13,C4U U7A C30G C34G A40C C66A A69C,0.559
14,C4U U7A C33G A42C,≤ 0.5
15,C4U U7A C62G,≤ 0.5
16,C4U U7A G10C C27G U32A,≤ 0.5
17,C4U U7A U8A,≤ 0.5
18,C4U U7A U8A A40U C61U,≤ 0.5
19,C4U U7A U8A A65U,≤ 0.5
20,C4U U7A U54G,≤ 0.5
21,C4U U7C,1.08
22,C4U U7C C24G C34A A45C G56A C61A A65C A69C A70G,≤ 0.5
23,C4U U7C C49G,0.534
